Compound activity: PubChem BioAssay, several laboratories
Phagocytosis inh: inhibitors of macrophage phagocytosis, primary screen, imaging, J774A.1 cells, IgG beads; J774A.1 macrophage IgG-bead phagocytosis; inhibition, % at 5 µM; hit rate 0.07% among 110,000; AID 1029, 2008;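 active = inhibition above the mean of the plate negative controls plus 5 SD, cut at about 13% in these data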;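 also: phagocytic index as fraction of beads internalized from green versus red external bead signal; plate controls were DMSO negative control for no effect and cytochalasin-D positive control for full effect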
RAM inhibit: inhibitors of the yeast RAM network, primary screen, dse1pr::URA3 reporter, 5-FOA selection; inhibition, % at 50 µM; hit rate 1.8% among 190,000; S. cerevisiae dse1pr::URA3 reporter, 5-FOA growth OD615, 2 d; analog-sensitive cbk1-as2 kinase mutant strain;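 active = inhibition above a set limit, 3 SD over mean compound inhibition, cut at about 8.4% in these data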;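 also: 0% = DMSO-only wells with no growth and 100% = 10 µM 1-NA-PP1 full growth; inhibition rescues growth on 5-FOA so higher OD means more RAM inhibition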
Yeast growth inh: growth inhibitors of yeast BB579 in restrictive medium, primary screen, yeast lifespan-shortening project, S. cerevisiae; OD615, 48 h; inhibition, % at 10 µM; hit rate 0.51% among 140,000;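 active = inhibition above a set limit, 3 SD over the mean compound inhibition, cut at about 44% in these data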
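test system = yeast BB579 (DeaD) | buffer or medium = restrictive CSMM-D medium | doses = single compound dose of 10 µM, 0.25% DMSO final | times = 4 h preincubation and 48 h exposure at 30 °C | technique = culture absorbance at 615 nm | benchmarks = amphotericin B 10 µg/mL, positive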
Measles CPE: compounds protecting cells from measles virus cytopathic effect, primary screen, measles RdRp inhibitor project, single point, MLSMR library, absorbance | Measles virus-infected cells, CPE protection | protection (pct of control), % at 4 µM | hit rate 1.5% among 140,000; in the data active = protection mostly above about 24%, no sharp cut-off; inactive = mostly below about 26%
Yeast life ext: compounds extending yeast replicative lifespan, primary screen, S. cerevisiae, OD615; inhibition of the nicotinamide effect, % at 10 µM; S. cerevisiae growth with nicotinamide; deaD strain in restrictive glucose medium; AID 775, 2007; hit rate 0.68% among 130,000;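 active = inhibition above a set limit, placed 3 SD over the median of all compounds, cut at about 26% in these data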;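 also: 0% = nicotinamide-treated wells and 100% = cells grown without nicotinamide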
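Measured by: optical density (absorbance) at 615 nm; System: modified budding yeast, DeaD strain; Medium: restrictive CSMM-D dextrose medium; Timing: 4 h preincubation then 48 h treatment at 30 °C.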
Starred values were filed as active, the others as inactive; [ ] = remark or other dose. In the library only some 3.6% were active in any assay of this set; here they are far more common.

What do the screens show for `Cc1ccc(NC(=O)CSc2nc(-c3ccco3)cc(C(F)(F)F)n2)cc1C`?
RAM inhibit: 4.2; Yeast growth inh: -24.7; Measles CPE: 4.5

Results for O=c1[nH]c(SCc2cccc(F)c2)nc2c1CCCC2 ?
Phagocytosis inh: -3.1; RAM inhibit: 1.6; Yeast growth inh: -32.8; Measles CPE: 9.3; Yeast life ext: -1.5

What do the screens show for `O=C(O)/C(=C\c1ccco1)NC(=O)c1ccccc1`?
Phagocytosis inh: -7.5; RAM inhibit: 2.5; Yeast growth inh: -23.6; Measles CPE: 30.1*; Yeast life ext: 14.9

How did CN(C)CCCN(C(=O)c1cccs1)c1nc(-c2ccccc2)cs1 do in these assays?
Phagocytosis inh: -1.3; RAM inhibit: 0.8; Yeast growth inh: -27.1; Measles CPE: 39.9*; Yeast life ext: -6.9

How did COc1ccc(NC(=O)Cn2nnc(-c3ccccc3F)n2)cc1 do in these assays?
Phagocytosis inh: -0.7; RAM inhibit: 5.2; Yeast growth inh: -48.2; Measles CPE: 49.0*; Yeast life ext: -19.6

How did Cc1nnc(N(C)C(=O)c2ccccn2)s1 do in these assays?
RAM inhibit: 0.8; Yeast growth inh: -46.9; Measles CPE: 53.1*; Yeast life ext: -14.2

How did COc1cc(OC)cc(C(=O)N[C@H](C(=O)OCC(=O)c2ccc3c(c2)NC(=O)CO3)C(C)C)c1 do in these assays?
Phagocytosis inh: 1.1; RAM inhibit: 0.2; Yeast growth inh: -25.1; Measles CPE: 31.9*; Yeast life ext: -2.0

What do the screens show for `COc1cc([N+](=O)[O-])c2ncsc2c1`?
Phagocytosis inh: -1.1; RAM inhibit: 1.6; Yeast growth inh: -15.4; Measles CPE: 16.9*; Yeast life ext: -1.9

What do the screens show for `CCOc1cc(/C=C2/C(=O)ON=C2C)ccc1OCc1ccccc1F`?
RAM inhibit: 7.1; Yeast growth inh: -42.0; Measles CPE: 9.1; Yeast life ext: 56.2

How did COc1cc(C(Nc2ccccn2)c2ccc3ccc(C)nc3c2O)cc(OC)c1O (stereo not given) do in these assays?
Phagocytosis inh: -1.0; RAM inhibit: -0.9; Yeast growth inh: -9.2; Measles CPE: 40.5*; Yeast life ext: 10.4

Results for Cn1ccnc1SCC(=O)c1ccc([N+](=O)[O-])cc1 ?
RAM inhibit: -0.5

What do the screens show for `CN(C)c1nc(-c2ccccc2)cc(C(F)(F)F)c1C#N`?
Phagocytosis inh: -4.1; RAM inhibit: 7.9; Yeast growth inh: -12.7; Measles CPE: 12.1; Yeast life ext: -11.4

What do the screens show for `Cc1ccccc1NC(=O)c1sc(Cl)nc1-c1ccccc1`?
Phagocytosis inh: 0.0; RAM inhibit: 0.1; Yeast growth inh: 6.4; Measles CPE: 16.0; Yeast life ext: -11.5

Results for COc1ccc(OC)c(CN2CCN(CCc3ccccc3)C(CCO)C2)c1 (stereo not given) ?
RAM inhibit: 0.4

Results for Cc1cc(C(=O)N/N=C/c2ccccc2Br)no1 ?
Phagocytosis inh: -1.5; RAM inhibit: -0.9; Yeast growth inh: -25.5; Measles CPE: 10.9; Yeast life ext: -4.6

How did COc1ccc(S(=O)(=O)NCCc2nnc3ccc(SCc4cccnc4)nn23)cc1 do in these assays?
RAM inhibit: 0.8

How did Cc1cccc(-c2noc(CN(C(=O)c3ccc4c(c3)OCO4)C(C)C)n2)c1 do in these assays?
Phagocytosis inh: 3.5; RAM inhibit: 2.8; Yeast growth inh: -1.6; Measles CPE: 46.0*; Yeast life ext: -30.4

What do the screens show for `Cc1ccc(NC2=C(Cl)C(=O)OC2NC(=O)c2ccccc2)cc1` (stereo not given)?
RAM inhibit: 9.3*; Yeast growth inh: -13.9; Measles CPE: 18.7

What do the screens show for `CCn1c(CNC(=O)Cc2ccc(OC)cc2)nnc1SCC(=O)Nc1ccc(C(=O)O)cc1`?
RAM inhibit: 8.8*

How did COC1=C(c2ccccc2)C(=O)c2ccccc2C1=O do in these assays?
Phagocytosis inh: -3.3; RAM inhibit: -0.6; Yeast growth inh: 68.4*; Measles CPE: 29.0; Yeast life ext: 12.5

What do the screens show for `Cc1ccnc(NS(=O)(=O)c2ccc(NC(=O)CSc3nc(-c4ccccc4)cc(=O)[nH]3)cc2)n1`?
RAM inhibit: 7.8

Results for c1ccc(-c2noc(CN3CCCC(OCc4ccccn4)C3)n2)cc1 (stereo not given) ?
RAM inhibit: 1.1

How did COC(=O)c1ccc(NC(=S)Nc2ccccc2)cc1 do in these assays?
Phagocytosis inh: -0.3; RAM inhibit: 0.9; Yeast growth inh: -19.3; Measles CPE: 6.8; Yeast life ext: -4.4

What do the screens show for `O=C(CSc1ccc2ccccc2n1)NCCC1=CCCCC1`?
Phagocytosis inh: -9.5; RAM inhibit: 8.6*; Yeast growth inh: -16.5; Measles CPE: 4.8; Yeast life ext: 4.5

Results for CCCCN(CC(=O)Nc1c(C)cccc1CC)C(=O)SCC ?
Phagocytosis inh: -0.8; RAM inhibit: 0.8; Yeast growth inh: 14.8; Measles CPE: 31.8; Yeast life ext: -8.2

How did Cc1cc(C)c(OCC(=O)Nc2nc3ccccc3[nH]2)c(C)c1 do in these assays?
RAM inhibit: 4.1

How did COc1ccc(Cn2cc(C(=O)c3ccccc3)c(=O)c3cc(OC)ccc32)cc1 do in these assays?
RAM inhibit: 4.3; Yeast growth inh: -27.5; Measles CPE: 3.3; Yeast life ext: 8.4

How did O=C(/C(=C/O)N=Nc1ccccc1)c1ccncc1 do in these assays?
Phagocytosis inh: -1.0; Yeast growth inh: 88.1*; Measles CPE: 5.7; Yeast life ext: -10.5

What do the screens show for `O=C1C=CC2C(c3ccc4c(c3)OCO4)CC1N2Cc1ccccc1` (stereo not given)?
Phagocytosis inh: -4.5; RAM inhibit: 0.2; Yeast growth inh: -32.7; Measles CPE: 10.2; Yeast life ext: 50.2*

Results for Cc1cccc(-c2noc(CN(C(C)C)S(=O)(=O)c3ccc(F)cc3)n2)c1 ?
Phagocytosis inh: -1.3; RAM inhibit: 8.5*; Yeast growth inh: -62.5; Measles CPE: 4.7; Yeast life ext: -2.3

Results for Cc1ccc2c(c1C)OC(=O)CC2(C)C ?
Phagocytosis inh: -0.8; RAM inhibit: 2.3; Yeast growth inh: -7.0; Measles CPE: 5.4; Yeast life ext: 5.1

Results for Cc1cc(C(=O)COC(=O)c2ccc[nH]c2=O)c(C)n1C1CC1 ?
Phagocytosis inh: -4.3; RAM inhibit: 5.1; Yeast growth inh: -6.0; Measles CPE: 20.1; Yeast life ext: 28.8*

How did Cc1cccc(NC(=O)COC(=O)Cc2cccc(C(F)(F)F)c2)c1C do in these assays?
Phagocytosis inh: -2.3; RAM inhibit: 1.5; Yeast growth inh: -21.0; Measles CPE: 7.3; Yeast life ext: -0.8

What do the screens show for `O=C(O)CN1C(=O)Nc2ccc(Br)cc2C1c1ccccc1` (stereo not given)?
Phagocytosis inh: -0.5; RAM inhibit: 1.2; Yeast growth inh: 13.7; Measles CPE: 39.3*; Yeast life ext: -7.0

How did Cc1ccc(S(=O)(=O)N2CCN(C(=O)c3ccccc3)CC2)c(C)c1NS(C)(=O)=O do in these assays?
RAM inhibit: 0.1
